Data as given in ChEMBL document CHEMBL1124354, “Potential antiatherosclerotic agents. 6. Hypocholesterolemic trisubstituted urea analogues” (J Med Chem, 1989).

Tests used:
[1] = target: T1, Sterol O-acyltransferase 1 (Rattus norvegicus) (UniProt O70536); experiment: In vitro percentage inhibition against Acyl coenzyme A:cholesterol acyltransferase derived from rat adrenals; design: concentration or dose not given beside the values; conditions: concentration not given here
T1 sequence (whole entry): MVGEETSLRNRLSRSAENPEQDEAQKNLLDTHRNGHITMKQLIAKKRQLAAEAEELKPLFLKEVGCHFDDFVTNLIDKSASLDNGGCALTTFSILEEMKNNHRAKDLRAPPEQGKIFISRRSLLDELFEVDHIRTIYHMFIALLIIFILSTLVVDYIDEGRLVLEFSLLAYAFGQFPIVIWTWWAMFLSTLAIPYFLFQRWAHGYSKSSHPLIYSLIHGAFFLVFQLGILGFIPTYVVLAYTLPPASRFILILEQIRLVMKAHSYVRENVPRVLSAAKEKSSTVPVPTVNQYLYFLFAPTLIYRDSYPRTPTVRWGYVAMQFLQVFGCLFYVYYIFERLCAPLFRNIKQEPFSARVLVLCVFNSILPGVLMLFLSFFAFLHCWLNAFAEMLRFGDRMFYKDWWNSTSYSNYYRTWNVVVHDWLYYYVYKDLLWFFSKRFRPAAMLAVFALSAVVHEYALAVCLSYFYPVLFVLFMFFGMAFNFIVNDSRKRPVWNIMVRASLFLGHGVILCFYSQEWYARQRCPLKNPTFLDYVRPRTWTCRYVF
Method in brief: (§1)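 Rat adrenal 1000g supernatant (microsomal ACAT) in 0.2 M KH2PO4 pH 7.4 with BSA; test compound at final 5.2 µg/mL, preincubated 37 °C 10 min; [14C]oleoyl-CoA (0.4 µCi) added, 37 °C 30 min. Cholesteryl ester separated by TLC, scintillation counted; mean percent inhibition against compound-free control.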

[2] = target: T1, Sterol O-acyltransferase 1 (Rattus norvegicus); experiment: Serum hypolipidemic activity in rats; assay type: functional
Method in brief: (§2)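 Male CD-1 Sprague-Dawley rats, 140–150 g, fed 1% cholesterol/0.5% cholic acid diet with compound admixed at 0.01% (about 10 mg/kg/day) for 7 days. Serum and liver cholesterol measured by Technicon autoanalyzer methods; expressed as percent of control.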

[3] = target: T2, Sterol O-acyltransferase 1 (Rattus norvegicus, UniProt O70536); experiment: In vitro inhibitory concentration against Acyl coenzyme A:cholesterol acyltransferase derived from rat adrenals
T2 sequence (O70536 whole entry): T1 sequence (whole entry)
Method in brief: (§3)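 Rat adrenal homogenate in 0.2 M KH2PO4 buffer pH 7.4, 1000g supernatant (microsomal fraction) as enzyme; preincubated with BSA and test compound at graded concentrations, 37 °C 10 min, then [14C]oleoyl-CoA 0.4 µCi, 37 °C 30 min. Lipids extracted, cholesteryl ester isolated by TLC and counted. Triplicate tubes per concentration; IC50 by linear regression of means.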

[4] = target: T1, Sterol O-acyltransferase 1 (Rattus norvegicus); experiment: Liver hypolipidemic activity in rats; assay type: functional; method in brief: as §2
[5] = target: T2, Sterol O-acyltransferase 1; experiment: In vitro inhibitory concentration against ACAT derived from rat adrenals; method in brief: as §3
[6] = target: T1, Sterol O-acyltransferase 1 (Rattus norvegicus); experiment: In vitro percentage inhibition against ACAT derived from rat adrenals; conditions: concentration not given here; method in brief: as §1
[7] = target: T1, Sterol O-acyltransferase 1 (Rattus norvegicus); experiment: In vitro percentage inhibition againstAcyl coenzyme A:cholesterol acyltransferase derived from rat adrenals; conditions: concentration not given here; method in brief: as §1
Oryctolagus cuniculus [8] = experiment: Compound was evaluated for rabbit serum cholesterol level at dose 11 mg/kg per day on day 7; assay type: functional
Method in brief: (§4)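 Male New Zealand rabbits (2.5–3.0 kg) on rabbit pellets with 0.4% cholesterol and peanut oil for one week, then bled and grouped by plasma sterol. Drug mixed in diet (6% peanut oil) at 0.25, 0.075 or 0.025% for five weeks, about 109.6, 34.5 or 11.2 mg/kg/day. Dietary cholesterol adjusted weekly (0.30–0.35%). Aortic balloon denudation on day 7 of dosing.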

Oryctolagus cuniculus [9] = experiment: Compound was evaluated for rabbit serum cholesterol level at dose 35 mg/kg per day on day 0; assay type: functional; method in brief: as §4
Oryctolagus cuniculus [10] = experiment: Compound was evaluated for rabbit serum cholesterol level at dose 110 mg/kg per day on day 7; assay type: functional; method in brief: as §4
Oryctolagus cuniculus [11] = experiment: Compound was evaluated for rabbit serum cholesterol level at dose 11 mg/kg per day on day 35; assay type: functional; method in brief: as §4
Oryctolagus cuniculus [12] = experiment: Compound was evaluated for rabbit serum cholesterol level at dose 11 mg/kg per day on day 21; assay type: functional; method in brief: as §4
Oryctolagus cuniculus [13] = experiment: Compound was evaluated for rabbit serum cholesterol level at dose 110 mg/kg per day on day 0; assay type: functional; method in brief: as §4
Oryctolagus cuniculus [14] = experiment: Compound was evaluated for rabbit serum cholesterol levels for a dose of 110 mg/kg per day on day 21; assay type: functional; method in brief: as §4
[15] = target: T1, Sterol O-acyltransferase 1 (Rattus norvegicus); experiment: (§5) In vitro percentage inhibition against acyl coenzyme A:cholesterol acyltransferase derived from rat adrenals; design: concentration or dose not given beside the values; conditions: concentration not given here; method in brief: as §1
Oryctolagus cuniculus [16] = experiment: Compound was evaluated for rabbit serum cholesterol level at dose 35 mg/kg per day on day 35; assay type: functional; method in brief: as §4
Oryctolagus cuniculus [17] = experiment: Compound was evaluated for rabbit serum cholesterol level at dose 110 mg/kg per day on day 35; assay type: functional; method in brief: as §4
Oryctolagus cuniculus [18] = experiment: Compound was evaluated for rabbit serum cholesterol level at dose 35 mg/kg per day on day 7; assay type: functional; method in brief: as §4
Oryctolagus cuniculus [19] = experiment: Compound was evaluated for rabbit serum cholesterol level at dose 11 mg/kg per day on day 0; assay type: functional; method in brief: as §4
[20] = target: T2, Sterol O-acyltransferase 1; experiment: In vitro inhibitory concentration against acyl coenzyme A:cholesterol acyltransferase derived from rat adrenals; method in brief: as §3
Oryctolagus cuniculus [21] = experiment: Compound was evaluated for rabbit serum cholesterol level at dose 35 mg/kg per day on day 21; assay type: functional; method in brief: as §4
[22] = target: T1, Sterol O-acyltransferase 1 (Rattus norvegicus); experiment: In vitro percentage inhibition against Acyl coenzyme A:cholesterol acyltransferase derived from rat adrenals; conditions: concentration not given here
[23] = target: T1, Sterol O-acyltransferase 1 (Rattus norvegicus); experiment: as §5; conditions: concentration not given here
Method in brief: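 Rat adrenals homogenized in 0.2 M KH2PO4 (pH 7.4), spun at 1000g for 15 min at 5 °C; supernatant used as enzyme. Preincubated with BSA and test compound (final 5.2 µg/mL) at 37 °C for 10 min, then [14C]oleoyl-CoA (0.4 µCi) added for 30 min at 37 °C. Cholesteryl ester isolated by TLC and counted. Mean percent inhibition versus control without compound.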

| SMILES | inhibition [1] [%] | SS [2] [%] | IC50 [3] [µM] | LS [4] [%] | inhibition [15] [%] | IC50 [20] [µM] | other results |
| --- | --- | --- | --- | --- | --- | --- | --- |
| CCCCCCCCCCN(CCCCCCCCCC)C(=O)Nc1ccc(C)cc1C | 64 | 71 | 0.63 | 66 |  |  |  |
| Cc1cc(C)c(NC(=O)N(Cc2ccccc2)Cc2ccccc2)cc1C | 69 | 47 | 0.446 | 20 |  |  |  |
| Cc1cc(C)c(NC(=O)N(Cc2ccccc2)Cc2ccccc2)c(C)c1 | 37 | 32 | 3.74 | 28 |  |  |  |
| Cc1c(Cl)cccc1NC(=O)N(Cc1ccccc1)Cc1ccccc1 | 84 |  | 8.39 |  |  |  |  |
| CCCCCN(CCCCC)C(=O)Nc1ccc(C)cc1C |  | 82 |  | 49 |  |  | IC50 [5]: 0.952 µM; inhibition [6]: 90% |
| CCCCCCCN(CCCCCCC)C(=O)Nc1ccc(C)cc1C | 91 | 65 | 0.721 | 15 |  |  |  |
| O=C(Nc1cc(Cl)cc(Cl)c1)N(Cc1ccccc1)Cc1ccccc1 | 86 |  | 3.97 |  |  |  |  |
| CCCCCCN(CCCCCC)C(=O)Nc1ccc(C)cc1C | 95 | 59 | 0.331 | 36 |  |  |  |
| O=C(Nc1ccc([N+](=O)[O-])cc1)N(Cc1ccccc1)Cc1ccccc1 |  |  |  |  |  |  | inhibition [7]: 52% |
| CCCCCCCN(Cc1cccs1)C(=O)Nc1cc(Cl)c(Cl)cc1Cl |  | 56 | 0.484 | 28 |  |  |  |
| CCCCN(Cc1ccccc1)C(=O)Nc1ccc(Cl)cc1C |  | 72 | 7.65 | 62 |  |  |  |
| CCCCN(Cc1ccccc1)C(=O)Nc1ccc(C)cc1C |  | 70 |  | 75 | 91 | 4.8 | SC (Oryctolagus cuniculus [8]): 340 mg/dL; SC (Oryctolagus cuniculus [9]): 270 mg/dL; SC (Oryctolagus cuniculus [10]): 230 mg/dL; SC (Oryctolagus cuniculus [11]): 722 mg/dL; SC (Oryctolagus cuniculus [12]): 556 mg/dL; SC (Oryctolagus cuniculus [13]): 278 mg/dL; SC (Oryctolagus cuniculus [14]): 343 mg/dL; SC (Oryctolagus cuniculus [16]): 488 mg/dL; SC (Oryctolagus cuniculus [17]): 405 mg/dL; SC (Oryctolagus cuniculus [18]): 255 mg/dL; SC (Oryctolagus cuniculus [19]): 307 mg/dL; SC (Oryctolagus cuniculus [21]): 357 mg/dL |
| CCCCc1ccc(NC(=O)N(CCCC)CCCC)cc1 |  | 63 |  | 100 | 94 | 9.13 |  |
| CCCCCCCN(Cc1ccco1)C(=O)Nc1cc(C)c(C)cc1C |  | 44 |  | 38 |  |  | inhibition [22]: 94% |
| CCCCN(CCCC)C(=O)Nc1cccc(Cl)c1C |  | 87 |  | 93 | 80 | 4.08 |  |
| Cc1ccc(NC(=O)N(Cc2ccccc2)Cc2ccccc2)cc1Cl | 94 | 84 | 18.9 | 97 |  |  |  |
| CCCCN(CCCC)C(=O)Nc1cc(C)cc(C)c1 |  | 100 |  | 76 | 84 | 3.55 |  |
| CCCCN(CCCC)C(=O)Nc1cccc(Cl)c1 |  | 105 |  | 100 | 88 | 9.65 |  |
| CCCCCCCN(Cc1ccco1)C(=O)Nc1c(Cl)cc(Cl)cc1Cl | 96 | 37 | 0.407 | 34 |  |  |  |
| CCCCN(C(=O)Nc1ccc(C)cc1C)c1ccccc1 |  | 99 |  | 107 |  |  | IC50 [5]: 21.4 µM; inhibition [6]: 70% |
| Cc1ccc(NC(=O)N(CCC(C)C)CCC(C)C)c(C)c1 |  | 66 |  | 65 | 89 | 4.7 |  |
| CCCCN(CCCC)C(=O)Nc1ccc(C)cc1C |  | 81 |  | 78 | 81 | 9.84 |  |
| Cc1cc(Cl)ccc1NC(=O)N(Cc1ccccc1)Cc1ccccc1 | 63 | 53 | 3.37 | 26 |  |  |  |
| O=C(Nc1cccc(C(F)(F)F)c1)N(Cc1ccccc1)Cc1ccccc1 | 94 |  | 2.89 |  |  |  |  |
| CCCCN(CCCC)C(=O)Nc1ccc(F)c(Cl)c1 |  | 83 |  | 108 | 91 | 11.4 |  |
| O=C(Nc1cccc(Br)c1)N(Cc1ccccc1)Cc1ccccc1 |  | 92 |  | 86 | 92 | 5.77 |  |
| CCCCCCCN(Cc1cccs1)C(=O)Nc1cc(C)c(C)cc1C |  | 54 |  | 25 |  |  | IC50 [5]: 1.45 µM |
| CCCCN(CCCC)C(=O)Nc1ccc(OCC)cc1 |  |  |  |  |  |  | inhibition [23]: 79% |
